From ChEMBL document CHEMBL2331309, “2,3-Diarylpropenoic acids as selective non-steroidal inhibitors of type-5 17β-hydroxysteroid dehydrogenase (AKR1C3)” (Eur J Med Chem, 2013) come the findings set out here.

Positions count from the first letter of the chain named.

In general, inhibition refers to how much of the control response was suppressed. As usually defined, the IC50 is the concentration that gives 50% inhibition.

Assay [1] deals with T1, Aldo-keto reductase family 1 member C1 (Homo sapiens) (UniProt Q04828).
T1 sequence (whole entry): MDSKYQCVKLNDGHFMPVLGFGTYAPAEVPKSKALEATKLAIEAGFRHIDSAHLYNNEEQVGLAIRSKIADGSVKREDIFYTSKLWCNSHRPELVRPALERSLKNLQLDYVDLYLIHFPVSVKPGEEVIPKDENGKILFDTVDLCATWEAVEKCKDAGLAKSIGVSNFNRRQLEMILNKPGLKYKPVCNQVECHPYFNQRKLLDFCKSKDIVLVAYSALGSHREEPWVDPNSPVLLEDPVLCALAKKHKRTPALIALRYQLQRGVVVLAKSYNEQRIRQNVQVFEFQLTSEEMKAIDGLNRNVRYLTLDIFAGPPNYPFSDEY
Nature of the assay: Inhibition of human recombinant AKR1C1 expressed in Escherichia coli assessed as decrease in oxidation of 1-acenaphthenol substrate at 100 uM by spectrophotometric analysis. A digest of the protocol: (§1)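 Single-point screen at 100 μM compound. Recombinant enzyme oxidizes 1-acenaphthenol with 2.3 mM NAD⁺ in 100 mM phosphate buffer pH 9.0, 0.005% Triton X-114, 5% DMSO. AKR1C1: 30 μM substrate (Km), 0.3 μM enzyme. AKR1C2: 50 μM substrate (Km), 0.2 μM enzyme. NADH formation read at 340 nm from initial velocities. Result given as % inhibition.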

The target in assay [2] is T2, Aldo-keto reductase family 1 member C2 (Homo sapiens) (UniProt P52895).
T2 sequence (whole entry): T1 sequence (whole entry) with T38V, R47H, L54V, C87S, V151M, R170H, Q172L
The assay is described as follows: Inhibition of recombinant AKR1C2 (unknown origin) assessed as decrease in oxidation of 1-acenaphthenol substrate at 100 uM by spectrophotometric analysis. A digest of the protocol: as §1

Assay [3] concerns the target T3, Aldo-keto reductase family 1 member C1 (Homo sapiens, UniProt Q04828).
T3 sequence (Q04828 whole entry): T1 sequence (whole entry)
The assay is described as follows: Inhibition of human recombinant AKR1C1 expressed in Escherichia coli assessed as decrease in oxidation of 1-acenaphthenol substrate by spectrophotometric analysis. An outline of the steps:
(§2)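 IC50 measured for compounds giving over 50% inhibition at 100 μM. Assay uses 1-acenaphthenol oxidation with 2.3 mM NAD⁺ in pH 9.0 100 mM phosphate buffer with 0.005% Triton X-114 and 5% DMSO. AKR1C1 runs at 30 μM substrate and 0.3 μM enzyme; AKR1C2 at 50 μM substrate and 0.2 μM enzyme. Initial rates come from NADH at 340 nm. IC50 is read from log[inhibitor] versus % inhibition plots.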

Assay [4] addresses T4, Aldo-keto reductase family 1 member C3 (Homo sapiens, UniProt P42330).
T4 sequence (P42330 whole entry): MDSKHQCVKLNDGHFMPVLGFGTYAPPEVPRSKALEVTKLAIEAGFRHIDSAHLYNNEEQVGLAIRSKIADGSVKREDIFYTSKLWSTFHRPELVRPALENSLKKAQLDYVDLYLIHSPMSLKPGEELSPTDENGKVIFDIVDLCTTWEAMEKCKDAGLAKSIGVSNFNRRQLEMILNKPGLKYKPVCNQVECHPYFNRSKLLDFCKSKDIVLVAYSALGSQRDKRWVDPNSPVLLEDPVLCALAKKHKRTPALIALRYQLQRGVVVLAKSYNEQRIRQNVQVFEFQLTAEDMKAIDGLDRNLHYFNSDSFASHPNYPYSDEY
The assay is described as follows: Inhibition of recombinant AKR1C3 (unknown origin) assessed as decrease in oxidation of 1-acenaphthenol substrate by spectrophotometric analysis.

The target in assay [5] is T5, Aldo-keto reductase family 1 member C2 (Homo sapiens, UniProt P52895).
T5 sequence (P52895 whole entry): T1 sequence (whole entry) with T38V, R47H, L54V, C87S, V151M, R170H, Q172L
Nature of the assay: Inhibition of recombinant AKR1C2 (unknown origin) assessed as decrease in oxidation of 1-acenaphthenol substrate by spectrophotometric analysis. An outline of the steps:
as §2

For the compound `CSc1ccc(/C=C(/C(=O)O)c2cccc(Cl)c2)cc1`, the figures for the inhibition in assay [1] and in assay [2] were 81.7% and 78.3%, respectively. Further, the results for the IC50 in assay [3], in assay [4] and in assay [5] were 19.1 µM, 17 µM and 20.8 µM, respectively.
On to `CS(=O)(=O)c1ccc(/C=C(/C(=O)O)c2ccc(Cl)cc2)cc1`, for which the inhibition is 89.6% in assay [1] and 63.4% in assay [2]. Moreover, the IC50 in assay [3] came out at 15.7 µM; in assay [4], 86.6 µM; in assay [5], 26.9 µM.
